Screening data deposited in PubChem by The Scripps Research Institute Molecular Screening Center.
Shown are actives, neighbours in structure and some others; about 3.3% of the full set was active somewhere.
PRMT1 FP inh: PRMT1 (human) inhibition, primary screen | Q99873 | recombinant PRMT1, activity-based probe fluorescence polarization | inhibition, % at 2.79 µM | 370,000 tested, 1.3% active;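 active = inhibition above about 21% made by adding two undisclosed values, limit read from the data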
LEDGF integ inh: blocks HIV-1 LEDGF/p75-dependent DNA integration | TR-FRET IN-LEDGF/p75 DNA integration, Eu/Cy5 | 370,000 tested, 0.64% active | inhibition, % at 3.7 µM;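 active = inhibition above the screen-wide mean plus 3 SD, cut at about 13% in these data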;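 note: signal is the Cy5 over europium emission ratio at 671 and 618 nm; 0% = plate median of compound wells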
SIAE inh: human SIAE inhibition, primary screen; inhibition, % at 9.66 µM; Q9HAT2; 370,000 tested, 0.69% active; SIAE FP-Rh probe binding, fluorescence polarization;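 active = inhibition above a cutoff: mean of compounds within the control limits plus 3 SD of those, cut at about 17% in these data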;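 note: 0% = plate median of compound wells and 100% = probe without SIAE protein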
UHRF1 MBD2 ctr: UHRF1 methyl-DNA binding inhibition. Q96T88. UHRF1 binding to methylated oligo, TR-FRET. inhibition, % at 4.4 µM. 370,000 tested, 0.75% active. AID 687016; in the data active = inhibition above about 21%;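 note: UHRF1 SRA domain binding a hemimethylated CpG hairpin DNA probe; 0% = median of test compound wells and 100% = reference inhibitor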
TDP2 inh: blocks human TDP2 phosphodiesterase activity; inhibition, % at 12.8 µM; recombinant TDP2, T5PNP hydrolysis, p-nitrophenol absorbance 415 nm; AID 720702; 370,000 tested, 0.34% active; O95551;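 active = inhibition above the mean of all tested compounds plus 3 SD, set per campaign, cut at about 25% in these data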;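 note: 0% = DMSO with enzyme and 100% = buffer with substrate but no TDP2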
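Incubation: 2 h at 37 °C; Test system: recombinant human TDP2; Quantity: enzyme 120 nM; Read-out basis: percent inhibition; Medium: 50 mM Tris-HCl pH 7.5 with Mg2+, KCl, DTT, BSA; Repeats: single replicate; Compound: 12.8 µM single point, 1% DMSO; Signal: epi absorbance; Reagent: 5 mM T5PNP chromogenic substrate; Benchmarks: no-enzyme high, DMSO-plus-enzyme low.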
MBD2 inh: blocks human MBD2 binding to methylated DNA. inhibition, % at 4.4 µM. Q9UBB5. AID 686964. 370,000 tested, 0.31% active. TR-FRET, MBD2 binding to methylated oligonucleotide; in the data active = inhibition above about 13%
Target sequence (Q9UBB5 whole entry, looked up): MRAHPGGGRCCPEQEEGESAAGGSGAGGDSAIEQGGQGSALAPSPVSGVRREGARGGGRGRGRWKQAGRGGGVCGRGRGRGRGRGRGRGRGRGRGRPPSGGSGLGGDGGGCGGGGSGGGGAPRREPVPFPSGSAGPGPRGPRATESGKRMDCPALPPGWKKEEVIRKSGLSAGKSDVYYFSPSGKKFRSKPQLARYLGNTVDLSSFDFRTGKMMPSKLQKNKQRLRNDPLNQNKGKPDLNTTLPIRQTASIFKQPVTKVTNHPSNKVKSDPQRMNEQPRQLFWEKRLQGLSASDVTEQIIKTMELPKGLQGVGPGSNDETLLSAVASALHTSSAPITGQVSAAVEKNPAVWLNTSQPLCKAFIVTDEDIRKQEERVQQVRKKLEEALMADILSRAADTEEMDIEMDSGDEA
Starred values were filed as active, the others as inactive.

What do the screens show for `Cn1c(SCC(=O)c2ccc3c(c2)OCO3)nnc1C1COc2ccccc2O1` (stereo not given)?
PRMT1 FP inh: 22.3*; LEDGF integ inh: -1.1; SIAE inh: -4.3; UHRF1 MBD2 ctr: 3.3; TDP2 inh: -18.2; MBD2 inh: 1.2

Results for Fc1cccc(Cc2c(C3CCCCC3)nc3c4ccccc4ccn23)c1 ?
PRMT1 FP inh: 4.0; LEDGF integ inh: -4.7; SIAE inh: 2.1; UHRF1 MBD2 ctr: 24.9*; TDP2 inh: 9.4; MBD2 inh: 10.9

Results for Cc1nc2cc(C(=O)N3CCN(C(=O)C(C)(C)C)CC3)ccc2n1C1CCCC1 ?
PRMT1 FP inh: 5.2; LEDGF integ inh: -2.2; SIAE inh: 5.2; UHRF1 MBD2 ctr: 3.2; TDP2 inh: 2.3; MBD2 inh: 4.3

What do the screens show for `CCN(CC)C(=O)CC[C@H]1CC[C@]2(CCCN(c3ccccc3)C2)O1`?
PRMT1 FP inh: -5.5; LEDGF integ inh: -3.8; SIAE inh: -0.1; UHRF1 MBD2 ctr: 6.8; TDP2 inh: -6.1; MBD2 inh: 0.0

Results for COc1cc2c3c(c1)/C(=C1/SC(NC(C)=O)=NC1=O)C(=O)N3C(C)(C)C=C2C ?
PRMT1 FP inh: 4.5; LEDGF integ inh: -0.1; SIAE inh: 24.9*; UHRF1 MBD2 ctr: -4.0; TDP2 inh: 1.0; MBD2 inh: 0.7

What do the screens show for `CCOc1ccc(N(C)Cc2cc(=O)oc3ccc(OCC)cc23)cc1`?
PRMT1 FP inh: 5.5; LEDGF integ inh: -1.9; SIAE inh: 10.1; UHRF1 MBD2 ctr: 21.7*; TDP2 inh: -8.6; MBD2 inh: 2.9

How did C[C@H]1[C@H](NCc2cccnc2)CC[C@@]23CCCN2C(=O)CCC[C@@H]13 do in these assays?
PRMT1 FP inh: 0.9; LEDGF integ inh: 9.7; SIAE inh: -4.6; UHRF1 MBD2 ctr: 0.3; TDP2 inh: 3.0; MBD2 inh: -0.5

What do the screens show for `O[C@H](COc1ccc(C(F)(F)F)cc1)CN1CCC(C(O)(c2ccccc2)c2ccccc2)CC1`?
PRMT1 FP inh: -1.4; LEDGF integ inh: 0.2; SIAE inh: 0.5; UHRF1 MBD2 ctr: -3.0; TDP2 inh: -7.2; MBD2 inh: -0.9

How did CCN(CC)c1nc(C)nc2c1nnn2Cc1ccccc1 do in these assays?
PRMT1 FP inh: -1.8; LEDGF integ inh: 1.9; SIAE inh: 13.8; UHRF1 MBD2 ctr: -1.5; TDP2 inh: 6.7; MBD2 inh: 1.7

How did CCc1nc(Sc2nnnn2-c2ccccc2)c2c3c(sc2n1)CCCC3 do in these assays?
PRMT1 FP inh: 1.8; LEDGF integ inh: -5.3; SIAE inh: -4.9; UHRF1 MBD2 ctr: 41.8*; TDP2 inh: -4.4; MBD2 inh: 2.3

Results for C#CCNC(=O)C[C@H]1C[C@@]2(C(=O)OC)C(=C[C@H](C(C)C)O[C@@H]2C2CC2)N(Cc2ccc3c(c2)OCO3)C1=O ?
PRMT1 FP inh: -1.8; LEDGF integ inh: -0.8; SIAE inh: 2.6; UHRF1 MBD2 ctr: -1.3; TDP2 inh: -4.6; MBD2 inh: 0.9

What do the screens show for `CCc1ccc(S(=O)(=O)Nc2ccc(-c3ccc4nncn4n3)cc2)s1`?
PRMT1 FP inh: 4.1; LEDGF integ inh: -4.2; SIAE inh: -7.0; UHRF1 MBD2 ctr: 23.4*; TDP2 inh: -2.5; MBD2 inh: 0.1

Results for O=C(O[C@H]1CC[C@@]23CCCN2C(=O)CCC[C@H]3C1)N1CCN(c2ccccc2)CC1 ?
PRMT1 FP inh: 2.3; LEDGF integ inh: 1.3; SIAE inh: 1.6; UHRF1 MBD2 ctr: 1.1; TDP2 inh: -2.0; MBD2 inh: 2.7

Results for CC(C)(C)OC(=O)NCc1cc(F)ccc1/C=C/S(=O)(=O)NC1CCCC1 ?
PRMT1 FP inh: -8.1; LEDGF integ inh: 6.9; SIAE inh: -0.5; UHRF1 MBD2 ctr: 3.1; TDP2 inh: -15.1; MBD2 inh: -3.9

What do the screens show for `C/C(=N\NC(=O)CN1CCCCC1)c1cccc([N+](=O)[O-])c1`?
PRMT1 FP inh: 1.9; LEDGF integ inh: -2.4; SIAE inh: -10.2; UHRF1 MBD2 ctr: 25.4*; TDP2 inh: 0.4; MBD2 inh: -0.3

How did CCC(=O)OC1(C)C(=O)C=C2C=C(C3CC3)OC=C2C1=O (stereo not given) do in these assays?
PRMT1 FP inh: 22.6*; LEDGF integ inh: 3.9; SIAE inh: 8.8; UHRF1 MBD2 ctr: 0.9; TDP2 inh: -11.0; MBD2 inh: -0.1

Results for O=C(NN1C(=O)CSC1=S)C(=O)NN1C(=O)CSC1=S ?
PRMT1 FP inh: 17.1; LEDGF integ inh: 29.3*; SIAE inh: -14.3; UHRF1 MBD2 ctr: 19.2; TDP2 inh: 1.4; MBD2 inh: 3.6

Results for O=c1oc2ccccc2c(NCc2ccccc2)c1[N+](=O)[O-] ?
PRMT1 FP inh: -0.1; LEDGF integ inh: -2.5; SIAE inh: 3.1; UHRF1 MBD2 ctr: 6.4; TDP2 inh: -0.3; MBD2 inh: 0.3

What do the screens show for `COC(=O)[C@H](C(C)C)N(CCCc1cn(Cc2ccccc2)nn1)S(=O)(=O)c1ccccc1Br`?
PRMT1 FP inh: 1.6; LEDGF integ inh: 1.9; SIAE inh: 4.1; UHRF1 MBD2 ctr: -2.7; TDP2 inh: -0.2; MBD2 inh: 3.2

What do the screens show for `CCN(C(=O)COc1cc(=O)n(CC)c2ccccc12)c1cc(Cl)ccc1OC`?
PRMT1 FP inh: 2.8; LEDGF integ inh: -1.0; SIAE inh: 21.7*; UHRF1 MBD2 ctr: 0.8; TDP2 inh: -0.8; MBD2 inh: 4.4

How did Cn1c(SCC(=O)Nc2ccc(S(=O)(=O)Nc3nccs3)cc2)nc2sc3c(c2c1=O)CCCC3 do in these assays?
PRMT1 FP inh: 5.0; LEDGF integ inh: 6.0; SIAE inh: -42.1; UHRF1 MBD2 ctr: -0.8; TDP2 inh: 5.5; MBD2 inh: 1.2

Results for CCN(C(=O)CN1CCCCCC1)c1c(N)n(Cc2ccccc2)c(=O)[nH]c1=O ?
PRMT1 FP inh: 0.1; LEDGF integ inh: -1.3; SIAE inh: 2.1; UHRF1 MBD2 ctr: -1.2; TDP2 inh: -1.3; MBD2 inh: 6.2

How did CC(CNC(=O)CCc1nnc(CCC2CCCCC2)o1)c1ccccc1 (stereo not given) do in these assays?
PRMT1 FP inh: -4.0; LEDGF integ inh: -1.4; SIAE inh: 9.6; UHRF1 MBD2 ctr: 32.7*; TDP2 inh: 0.2; MBD2 inh: 0.3

What do the screens show for `Cc1ccc(S(=O)(=O)c2nc(-c3ccco3)oc2SCC(N)=O)cc1`?
PRMT1 FP inh: 21.4*; LEDGF integ inh: 2.2; SIAE inh: -7.1; UHRF1 MBD2 ctr: -2.1; TDP2 inh: 17.9; MBD2 inh: -0.5

How did CC(C)CCC(CCNCc1ccccn1)c1ccc(Cl)cc1 (stereo not given) do in these assays?
PRMT1 FP inh: 0.2; LEDGF integ inh: 15.3*; SIAE inh: 1.8; UHRF1 MBD2 ctr: 2.3; TDP2 inh: -1.5; MBD2 inh: 0.6

Results for Cc1ccc(/C(N)=N/OC(=O)Cc2cccc3ccccc23)cc1 ?
PRMT1 FP inh: -1.1; LEDGF integ inh: 0.2; SIAE inh: -2.1; UHRF1 MBD2 ctr: 23.5*; TDP2 inh: -7.6; MBD2 inh: 6.5

What do the screens show for `COC(=O)C1CN(Cc2cn(Cc3ccccc3)nn2)CCS(=O)(=O)N1Cc1ccccc1` (stereo not given)?
PRMT1 FP inh: -0.7; LEDGF integ inh: -0.6; SIAE inh: 2.3; UHRF1 MBD2 ctr: 28.1*; TDP2 inh: -5.8; MBD2 inh: 5.7
